According to ChEMBL document CHEMBL4020842, “Discovery of N1-(4-((7-Cyclopentyl-6-(dimethylcarbamoyl)-7 H-pyrrolo[2,3- d]pyrimidin-2-yl)amino)phenyl)- N8-hydroxyoctanediamide as a Novel Inhibitor Targeting Cyclin-dependent Kinase 4/9 (CDK4/9) and Histone Deacetlyase1 (HDAC1) against Malignant Cancer” (J Med Chem, 2018):
One block for each compound: values may come before it. The source made the active and inactive calls. No cut-off for these calls is given here.

Columns and labels:
Histone deacetylase 1 [1] = molecular target: T1, Histone deacetylase 1 (Homo sapiens, UniProt Q13547); assay: Inhibition of HDAC1 (unknown origin)
CDK4/Cyclin D3 = CDK4/Cyclin D3 (Homo sapiens, UniProt P11802); assay: Inhibition of recombinant human full length N-terminal GST-tagged CDK4/Cyclin-D3 co-expressed in baculovirus infected sf21 cells using Rb substrate in presence of [gamma33P]ATP after 10 mins by scintillation counting method
Histone deacetylase 1 [2] = molecular target: T1, Histone deacetylase 1; assay: Potency index, ratio of vorinostat IC50 to compound IC50 for HDAC1 (unknown origin)
MDA-MB-231 [3] = assay: Induction of apoptosis in human MDA-MB-231 cells assessed as early apoptotic cells at 10 uM after 48 hrs by annexin V-FITC/propidium iodide staining based flow cytometry (reference value: 0.4%); type: functional
Hep 3B2 [4] = assay: Cytotoxicity against human Hep3B cells assessed as reduction in cell viability after 72 hrs by CCK8 assay
Hep 3B2 [5] = assay: Induction of apoptosis in human Hep3B cells assessed as necrotic cells at 10 uM after 48 hrs by annexin V-FITC/propidium iodide staining based flow cytometry (reference value: 4.97%); type: functional
HepG2 [6] = assay: Induction of apoptosis in human HepG2 cells assessed as late apoptotic cells at 10 uM after 48 hrs by annexin V-FITC/propidium iodide staining based flow cytometry (reference value: 0.64%); type: functional
MDA-MB-231 [7] = assay: Induction of apoptosis in human MDA-MB-231 cells assessed as necrotic cells at 10 uM after 48 hrs by annexin V-FITC/propidium iodide staining based flow cytometry (reference value: […]); type: functional
4T1 = assay: Antitumor activity against mouse Fluc-labeled 4T1 cells implanted in Balb/c mouse assessed as reduction in tumor weight at 130 mg/kg, ip administered daily for 18 days measured after 8 to 25 days; type: functional, organism-based
Outline: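 Luciferase (Fluc) reporter introduced into 4T1 cells by lentiviral transduction. Cells implanted orthotopically into mammary fat pads of female BALB/c mice aged 6–8 weeks. Once tumours averaged 100 mm3, dosing was daily by IP injection. Bioluminescence imaging was done at days 8 and 25 to reflect viable tumour cell number. Tumour weight was recorded at study end.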

A549 [8] = assay: Induction of apoptosis in human A549 cells assessed as necrotic cells at 10 uM after 48 hrs by annexin V-FITC/propidium iodide staining based flow cytometry (reference value: […]%); type: functional
A549 [9] = assay: Induction of apoptosis in human A549 cells assessed as late apoptotic cells at 10 uM after 48 hrs by annexin V-FITC/propidium iodide staining based flow cytometry (reference value: 0.88%); type: functional
T47D [10] = assay: Induction of apoptosis in human T47D cells assessed as live cells at 10 uM after 48 hrs by annexin V-FITC/propidium iodide staining based flow cytometry (reference value: 85.3%); type: functional
Hep 3B2 [11] = assay: Induction of apoptosis in human Hep3B cells assessed as late apoptotic cells at 10 uM after 48 hrs by annexin V-FITC/propidium iodide staining based flow cytometry (reference value: 5.25%); type: functional
MDA-MB-231 [12] = assay: Induction of apoptosis in human MDA-MB-231 cells assessed as live cells at 10 uM after 48 hrs by annexin V-FITC/propidium iodide staining based flow cytometry (reference value: 98.1%); type: functional
Hep 3B2 [13] = assay: Induction of apoptosis in human Hep3B cells assessed as live cells at 10 uM after 48 hrs by annexin V-FITC/propidium iodide staining based flow cytometry (reference value: 97.9%); type: functional
NCI-H460 [14] = assay: Induction of apoptosis in human NCI-H460 cells assessed as late apoptotic cells at 10 uM after 48 hrs by annexin V-FITC/propidium iodide staining based flow cytometry (reference value: 1.29%); type: functional
NCI-H460 [15] = assay: Induction of apoptosis in human NCI-H460 cells assessed as live cells at 10 uM after 48 hrs by annexin V-FITC/propidium iodide staining based flow cytometry (reference value: 97.3%); type: functional
T47D [16] = assay: Induction of apoptosis in human T47D cells assessed as early apoptotic cells at 10 uM after 48 hrs by annexin V-FITC/propidium iodide staining based flow cytometry (reference value: 7.7%); type: functional
T47D [17] = assay: Induction of apoptosis in human T47D cells assessed as late apoptotic cells at 10 uM after 48 hrs by annexin V-FITC/propidium iodide staining based flow cytometry (reference value: 6.16%); type: functional
HepG2 [18] = assay: Induction of apoptosis in human HepG2 cells assessed as necrotic cells at 10 uM after 48 hrs by annexin V-FITC/propidium iodide staining based flow cytometry (reference value: 2.32%); type: functional
MDA-MB-231 [19] = assay: Induction of apoptosis in human MDA-MB-231 cells assessed as late apoptotic cells at 10 uM after 48 hrs by annexin V-FITC/propidium iodide staining based flow cytometry (reference value: 1.53%); type: functional
NCI-H460 [20] = assay: Induction of apoptosis in human NCI-H460 cells assessed as necrotic cells at 10 uM after 48 hrs by annexin V-FITC/propidium iodide staining based flow cytometry (reference value: 1.34%); type: functional
A549 [21] = assay: Induction of apoptosis in human A549 cells assessed as early apoptotic cells at 10 uM after 48 hrs by annexin V-FITC/propidium iodide staining based flow cytometry (reference value: 0.41%); type: functional
T47D [22] = assay: Induction of apoptosis in human T47D cells assessed as necrotic cells at 10 uM after 48 hrs by annexin V-FITC/propidium iodide staining based flow cytometry (reference value: 0.8%); type: functional
HepG2 [23] = assay: Induction of apoptosis in human HepG2 cells assessed as live cells at 10 uM after 48 hrs by annexin V-FITC/propidium iodide staining based flow cytometry (reference value: 96.7%); type: functional
NCI-H460 [24] = assay: Induction of apoptosis in human NCI-H460 cells assessed as early apoptotic cells at 10 uM after 48 hrs by annexin V-FITC/propidium iodide staining based flow cytometry (reference value: 0.11%); type: functional
HepG2 [25] = assay: Induction of apoptosis in human HepG2 cells assessed as early apoptotic cells at 10 uM after 48 hrs by annexin V-FITC/propidium iodide staining based flow cytometry (reference value: 0.3%); type: functional
A549 [26] = assay: Induction of apoptosis in human A549 cells assessed as live cells at 10 uM after 48 hrs by annexin V-FITC/propidium iodide staining based flow cytometry (reference value: 92.7%); type: functional

T1 sequence (Q13547 whole entry): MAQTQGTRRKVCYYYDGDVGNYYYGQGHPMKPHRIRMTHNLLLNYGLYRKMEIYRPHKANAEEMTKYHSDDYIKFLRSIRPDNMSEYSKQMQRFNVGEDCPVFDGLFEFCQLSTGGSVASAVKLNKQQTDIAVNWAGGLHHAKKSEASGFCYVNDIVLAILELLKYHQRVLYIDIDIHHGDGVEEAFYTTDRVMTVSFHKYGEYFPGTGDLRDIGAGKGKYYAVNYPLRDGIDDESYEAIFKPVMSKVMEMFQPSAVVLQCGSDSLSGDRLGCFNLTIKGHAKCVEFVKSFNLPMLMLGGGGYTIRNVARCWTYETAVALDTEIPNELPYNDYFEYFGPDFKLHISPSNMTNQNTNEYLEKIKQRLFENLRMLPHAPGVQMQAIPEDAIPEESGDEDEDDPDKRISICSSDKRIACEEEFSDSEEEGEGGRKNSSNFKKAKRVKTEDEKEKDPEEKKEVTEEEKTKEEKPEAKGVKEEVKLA
Chain of CDK4/Cyclin D3 (P11802 whole entry): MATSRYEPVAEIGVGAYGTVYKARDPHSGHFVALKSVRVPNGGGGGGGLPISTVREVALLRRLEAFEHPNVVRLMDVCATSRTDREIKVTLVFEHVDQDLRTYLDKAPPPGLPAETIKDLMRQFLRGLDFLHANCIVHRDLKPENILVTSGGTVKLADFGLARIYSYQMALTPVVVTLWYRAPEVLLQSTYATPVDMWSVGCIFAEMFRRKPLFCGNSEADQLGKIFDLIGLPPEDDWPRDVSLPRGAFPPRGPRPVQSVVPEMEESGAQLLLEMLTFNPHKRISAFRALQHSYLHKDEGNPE
Chain of CDK4/Cyclin D3 (P30281 whole entry, further chain): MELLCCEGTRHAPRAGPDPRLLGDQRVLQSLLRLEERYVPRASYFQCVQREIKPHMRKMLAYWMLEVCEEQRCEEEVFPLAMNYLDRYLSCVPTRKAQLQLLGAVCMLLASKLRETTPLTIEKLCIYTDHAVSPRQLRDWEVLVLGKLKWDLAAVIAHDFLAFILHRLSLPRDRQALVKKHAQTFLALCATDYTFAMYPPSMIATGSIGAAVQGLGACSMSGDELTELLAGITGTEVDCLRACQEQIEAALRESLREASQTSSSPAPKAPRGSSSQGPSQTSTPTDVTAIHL

IC50 (Histone deacetylase 1 [1]): > 5000 nM
IC50 (CDK4/Cyclin D3): 47 nM
Ratio IC50 (Histone deacetylase 1 [2]): 10 to 100
SMILES: COC(=O)CCCCCCC(=O)Nc1ccc(Nc2ncc3cc(C(=O)N(C)C)n(C4CCCC4)c3n2)nc1

IC50 (CDK4/Cyclin D3): 24 nM
SMILES: COC(=O)CCCCCCCC(=O)Nc1ccc(Nc2ncc3cc(C(=O)N(C)C)n(C4CCCC4)c3n2)cc1

IC50 (Histone deacetylase 1 [1]): 3 nM
IC50 (CDK4/Cyclin D3): 8.1 nM
Ratio IC50 (Histone deacetylase 1 [2]): 10 to 100
SMILES: CN(C)C(=O)c1cc2cnc(Nc3ccc(NC(=O)CCCCCCCC(=O)NO)cc3)nc2n1C1CCCC1

IC50 (Histone deacetylase 1 [1]): 433 nM
IC50 (CDK4/Cyclin D3): 1140 nM
Ratio IC50 (Histone deacetylase 1 [2]): 10 to 100
SMILES: O=C(CCCCCCC(=O)Nc1ccc(Nc2ncc3nnn(C4CCCC4)c3n2)cc1)NO

IC50 (Histone deacetylase 1 [1]): > 5000 nM
IC50 (CDK4/Cyclin D3): 12 nM
Ratio IC50 (Histone deacetylase 1 [2]): 10 to 100
SMILES: COC(=O)CCCCCCC(=O)Nc1ccc(Nc2ncc3cc(C(=O)N(C)C)n(C4CCCC4)c3n2)cc1

IC50 (CDK4/Cyclin D3): 4.8 nM
SMILES: COC(=O)CCCCC(=O)Nc1ccc(Nc2ncc3cc(C(=O)N(C)C)n(C4CCCC4)c3n2)cc1

IC50 (Histone deacetylase 1 [1]): > 5000 nM
IC50 (CDK4/Cyclin D3): > 5000 nM
Ratio IC50 (Histone deacetylase 1 [2]): 10 to 100
SMILES: COC(=O)CCCCCCC(=O)Nc1ccc(Nc2ncc3ncn(C4CCCC4)c3n2)cc1

IC50 (CDK4/Cyclin D3): 27 nM
SMILES: CCCCCCC(=O)Nc1ccc(Nc2ncc3cc(C(=O)N(C)C)n(C4CCCC4)c3n2)cc1

IC50 (Histone deacetylase 1 [1]): > 5000 nM
IC50 (CDK4/Cyclin D3): 18 nM
Ratio IC50 (Histone deacetylase 1 [2]): 10 to 100
SMILES: CN(C)C(=O)c1cc2cnc(Nc3ccc(NC(=O)CCCCCCC(=O)O)cc3)nc2n1C1CCCC1

IC50 (CDK4/Cyclin D3): 29 nM
SMILES: CCCCCCCC(=O)Nc1ccc(Nc2ncc3cc(C(=O)N(C)C)n(C4CCCC4)c3n2)cc1

The next lines start with the compound.

SMILES: CN(C)C(=O)c1cc2cnc(Nc3ccc(C(=O)NCCCCCCCC(=O)NO)cc3)nc2n1C1CCCC1
IC50 (Histone deacetylase 1 [1]): 1.6 nM
IC50 (CDK4/Cyclin D3): 26 nM
Ratio IC50 (Histone deacetylase 1 [2]): 10 to 100

SMILES: CN(C)C(=O)c1cc2cnc(Nc3ccc(C(=O)NCCCCCC(=O)NO)cc3)nc2n1C1CCCC1
IC50 (Histone deacetylase 1 [1]): 0.53 nM
IC50 (CDK4/Cyclin D3): 9.6 nM
Ratio IC50 (Histone deacetylase 1 [2]): 10 to 100

SMILES: COC(=O)CCCCCCC(=O)Nc1ccccc1Nc1ncc2cc(C(=O)N(C)C)n(C3CCCC3)c2n1
IC50 (CDK4/Cyclin D3): > 5000 nM

SMILES: CN(C)C(=O)c1cc2cnc(Nc3ccc(C(=O)NCCCCC(=O)NO)cc3)nc2n1C1CCCC1
IC50 (CDK4/Cyclin D3): 11 nM

SMILES: COC(=O)CCCCCCC(=O)N1CCN(c2ccc(Nc3ncc4cc(C(=O)N(C)C)n(C5CCCC5)c4n3)nc2)CC1
IC50 (Histone deacetylase 1 [1]): > 5000 nM
IC50 (CDK4/Cyclin D3): 13 nM
Ratio IC50 (Histone deacetylase 1 [2]): 10 to 100

SMILES: CN(C)C(=O)c1cc2cnc(Nc3ccc(NC(=O)NCCCCCC(=O)NO)cc3)nc2n1C1CCCC1
IC50 (Histone deacetylase 1 [1]): 1.6 nM
IC50 (CDK4/Cyclin D3): 8.4 nM
Ratio IC50 (Histone deacetylase 1 [2]): 10 to 100

SMILES: O=C(CCCCCCC(=O)Nc1ccccc1)NO [VORINOSTAT]
Activity (MDA-MB-231 [3]): 3.74%
IC50 (Hep 3B2 [4]): 2300 nM
Activity (Hep 3B2 [5]): 3.43%
Activity (HepG2 [6]): 14%
Activity (MDA-MB-231 [7]): 2.72%
Activity (4T1): Active
Activity (A549 [8]): 18.1%
Activity (A549 [9]): 33.4%
Activity (T47D [10]): 20.4%
Activity (Hep 3B2 [11]): 32.8%
Activity (MDA-MB-231 [12]): 74.8%
Activity (Hep 3B2 [13]): 53.2%
Activity (NCI-H460 [14]): 6.4%
Activity (NCI-H460 [15]): 86.6%
Activity (T47D [16]): 48.6%
Activity (T47D [17]): 26.4%
Activity (HepG2 [18]): 5.69%
Activity (MDA-MB-231 [19]): 18.7%
Activity (NCI-H460 [20]): 4.81%
Activity (A549 [21]): 6.41%
Activity (T47D [22]): 4.48%
Activity (HepG2 [23]): 74.9%
Activity (NCI-H460 [24]): 2.2%
Activity (HepG2 [25]): 5.43%
Activity (A549 [26]): 42.1%

SMILES: CN(C)C(=O)c1cc2cnc(Nc3ccc(NC(=O)CCCCC(=O)NO)cc3)nc2n1C1CCCC1
IC50 (Histone deacetylase 1 [1]): 27 nM
IC50 (CDK4/Cyclin D3): 11 nM
Ratio IC50 (Histone deacetylase 1 [2]): 10 to 100

SMILES: COC(=O)CCCCCCNC(=O)c1ccc(Nc2ncc3cc(C(=O)N(C)C)n(C4CCCC4)c3n2)cc1
IC50 (CDK4/Cyclin D3): 11 nM

SMILES: CN(C)C(=O)c1cc2cnc(Nc3ccccc3NC(=O)CCCCCCC(=O)NO)nc2n1C1CCCC1
IC50 (Histone deacetylase 1 [1]): 37 nM
IC50 (CDK4/Cyclin D3): > 5000 nM
Ratio IC50 (Histone deacetylase 1 [2]): 10 to 100

SMILES: COC(=O)CCCCNC(=O)c1ccc(Nc2ncc3cc(C(=O)N(C)C)n(C4CCCC4)c3n2)cc1
IC50 (CDK4/Cyclin D3): 6.3 nM
